Drawing on ChEMBL document CHEMBL1141940, “N-[(3S)-1-benzylpyrrolidin-3-yl]-(2-thienyl)benzamides: human dopamine D4 ligands with high affinity for the 5-HT2A receptor” (Bioorg Med Chem Lett, 2005), this text covers Ki and inhibition for 15 molecules.

Assay [1] concerns the target T1, D(2) dopamine receptor (Homo sapiens, UniProt P14416). As to the kind of experiment: Displacement of [3H]spiperone from human dopamine D2(short) receptor in rat pituitary GH4C1 cells. Type of assay: cell-based, Pituitary gland cell. The method in brief:
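Rat pituitary GH4C1 cells stably expressing cloned hD2 (short isoform), with [3H]spiperone displacement. Non-specific binding was defined with […]. Ki was calculated by Cheng–Prusoff transformation.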
A general note: Displacement assays read how much labelled ligand stays bound in the presence of the test substance.

Assay [2] concerns the target T2, Adrenergic receptor alpha-1 (Rattus norvegicus, UniProt P15823+P23944+P43140).
T2 sequence (P15823 whole entry): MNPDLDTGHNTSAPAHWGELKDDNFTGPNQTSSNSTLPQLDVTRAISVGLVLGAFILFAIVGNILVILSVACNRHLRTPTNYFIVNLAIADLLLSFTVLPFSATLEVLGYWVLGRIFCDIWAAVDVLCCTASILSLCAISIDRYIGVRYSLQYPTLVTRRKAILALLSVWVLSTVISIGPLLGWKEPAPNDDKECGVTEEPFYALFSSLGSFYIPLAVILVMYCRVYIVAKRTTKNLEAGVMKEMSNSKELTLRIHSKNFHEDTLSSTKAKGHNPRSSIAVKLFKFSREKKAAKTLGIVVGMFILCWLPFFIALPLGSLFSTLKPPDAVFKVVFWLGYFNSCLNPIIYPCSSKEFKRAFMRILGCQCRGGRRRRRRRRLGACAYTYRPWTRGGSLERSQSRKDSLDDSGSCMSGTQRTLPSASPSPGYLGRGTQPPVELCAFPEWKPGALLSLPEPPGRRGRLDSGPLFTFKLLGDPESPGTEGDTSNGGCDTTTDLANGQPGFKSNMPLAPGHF
T2 sequence (P23944 whole entry): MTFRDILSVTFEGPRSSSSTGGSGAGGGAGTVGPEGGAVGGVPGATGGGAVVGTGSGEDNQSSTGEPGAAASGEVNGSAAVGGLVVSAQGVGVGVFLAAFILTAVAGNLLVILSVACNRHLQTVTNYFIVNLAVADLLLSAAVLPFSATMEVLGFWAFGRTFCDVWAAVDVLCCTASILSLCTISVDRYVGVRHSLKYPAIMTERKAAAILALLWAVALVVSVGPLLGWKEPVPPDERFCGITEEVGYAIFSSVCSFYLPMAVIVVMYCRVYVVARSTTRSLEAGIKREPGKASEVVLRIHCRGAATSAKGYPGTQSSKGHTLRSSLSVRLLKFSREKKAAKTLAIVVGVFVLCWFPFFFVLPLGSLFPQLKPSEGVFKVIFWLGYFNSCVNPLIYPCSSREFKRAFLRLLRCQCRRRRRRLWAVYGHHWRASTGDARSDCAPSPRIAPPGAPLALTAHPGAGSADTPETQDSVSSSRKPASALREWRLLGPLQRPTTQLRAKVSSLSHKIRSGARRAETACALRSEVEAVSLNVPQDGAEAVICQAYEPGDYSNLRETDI
T2 sequence (P43140 whole entry): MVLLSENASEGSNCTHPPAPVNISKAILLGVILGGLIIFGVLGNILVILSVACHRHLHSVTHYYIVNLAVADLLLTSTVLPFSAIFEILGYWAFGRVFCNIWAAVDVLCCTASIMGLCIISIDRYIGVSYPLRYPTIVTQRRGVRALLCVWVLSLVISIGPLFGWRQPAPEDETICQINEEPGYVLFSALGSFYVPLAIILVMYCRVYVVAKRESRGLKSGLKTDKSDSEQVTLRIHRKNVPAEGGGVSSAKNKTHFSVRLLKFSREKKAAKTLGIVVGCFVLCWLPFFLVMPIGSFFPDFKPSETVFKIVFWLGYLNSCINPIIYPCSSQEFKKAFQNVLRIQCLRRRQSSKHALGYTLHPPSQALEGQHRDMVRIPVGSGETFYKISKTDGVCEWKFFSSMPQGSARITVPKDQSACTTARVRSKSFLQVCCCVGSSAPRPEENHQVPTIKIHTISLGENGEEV
Nature of the assay: Displacement of 7-methoxy-[3H]prazosin from adrenergic alpha-1 receptor in rat frontal cortex tissue. Type of assay: tissue-based. The method in brief:
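Rat frontal cortex tissue as receptor source, with 7-methoxy-[3H]prazosin as radioligand. Non-specific binding was defined with […]. Ki was obtained by Cheng–Prusoff transformation and reported as the mean of at least two independent determinations ± SEM.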

The target of another assay is T3, D(4) dopamine receptor (Homo sapiens, UniProt P21917).
T3 sequence (P21917 whole entry): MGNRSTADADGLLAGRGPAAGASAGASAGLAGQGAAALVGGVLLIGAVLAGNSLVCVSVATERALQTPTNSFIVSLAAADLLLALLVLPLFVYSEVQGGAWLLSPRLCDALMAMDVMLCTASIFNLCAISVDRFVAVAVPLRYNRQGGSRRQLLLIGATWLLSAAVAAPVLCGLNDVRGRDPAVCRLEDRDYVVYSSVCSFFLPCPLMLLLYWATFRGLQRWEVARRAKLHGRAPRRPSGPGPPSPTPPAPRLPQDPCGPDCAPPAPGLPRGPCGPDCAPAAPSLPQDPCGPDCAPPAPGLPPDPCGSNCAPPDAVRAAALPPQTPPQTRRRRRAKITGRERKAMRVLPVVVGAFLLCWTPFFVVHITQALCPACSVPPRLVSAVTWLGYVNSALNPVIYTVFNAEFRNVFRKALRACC
As to the kind of experiment: Displacement of [3H]spiperone from cloned human dopamine D4.2 receptor in […] cells. Type of assay: cell-based. In short, it runs like this: (§1)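 […] cells stably transfected with cloned receptor: hD4 (D4.2 subtype) with [3H]spiperone, h5-HT2A with [3H]ketanserin. Non-specific binding was defined with methysergide. Ki came from Cheng–Prusoff conversion and is the mean of at least two independent determinations ± SEM.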

In assay [3] the target is T4, 5-hydroxytryptamine receptor 2A (Homo sapiens, UniProt P28223). Nature of the assay: Inhibitory activity against cloned human 5HT2A receptor in […] cells at 100 nM. Type of assay: cell-based.
T4 sequence (P28223 whole entry): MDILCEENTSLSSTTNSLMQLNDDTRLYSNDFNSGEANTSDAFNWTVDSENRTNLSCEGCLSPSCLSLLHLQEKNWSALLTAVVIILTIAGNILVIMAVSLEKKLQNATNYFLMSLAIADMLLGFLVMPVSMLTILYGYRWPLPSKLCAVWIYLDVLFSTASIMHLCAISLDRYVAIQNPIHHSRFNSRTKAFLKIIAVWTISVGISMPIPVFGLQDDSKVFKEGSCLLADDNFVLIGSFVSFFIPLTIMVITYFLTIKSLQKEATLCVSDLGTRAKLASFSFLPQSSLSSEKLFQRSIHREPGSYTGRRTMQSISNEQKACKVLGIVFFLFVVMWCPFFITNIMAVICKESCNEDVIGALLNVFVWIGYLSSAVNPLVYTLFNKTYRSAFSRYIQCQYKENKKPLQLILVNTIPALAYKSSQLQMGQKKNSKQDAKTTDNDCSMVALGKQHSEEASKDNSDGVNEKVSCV
In assay [4] the target is T4, 5-hydroxytryptamine receptor 2A. As to the kind of experiment: Displacement of [3H]ketanserin from cloned human 5HT2A receptor in […] cells. In kind it is cell-based. The method in brief:
as §1

The target of assay [5] is T5, Adrenergic receptor alpha-1 (Rattus norvegicus) (UniProt P15823+P23944+P43140). As to the kind of experiment: Inhibitory activity against adrenergic alpha1 receptor in rat frontal cortex tissue at 100 nM. Type of assay: tissue-based.
Assay [6] has as its target T1, D(2) dopamine receptor. As to the kind of experiment: Inhibitory activity against human dopamine D2(short) receptor in rat pituitary GH4C1 cells at 100 nM. Type of assay: cell-based. As to conditions: Pituitary gland cell.
Assay [7] concerns the target T5, Adrenergic receptor alpha-1 (Rattus norvegicus). As to the kind of experiment: Inhibitory activity against adrenergic alpha-1 receptor in rat frontal cortex tissue at 1 uM. Type of assay: tissue-based.

T1 sequence (P14416 whole entry, canonical isoform): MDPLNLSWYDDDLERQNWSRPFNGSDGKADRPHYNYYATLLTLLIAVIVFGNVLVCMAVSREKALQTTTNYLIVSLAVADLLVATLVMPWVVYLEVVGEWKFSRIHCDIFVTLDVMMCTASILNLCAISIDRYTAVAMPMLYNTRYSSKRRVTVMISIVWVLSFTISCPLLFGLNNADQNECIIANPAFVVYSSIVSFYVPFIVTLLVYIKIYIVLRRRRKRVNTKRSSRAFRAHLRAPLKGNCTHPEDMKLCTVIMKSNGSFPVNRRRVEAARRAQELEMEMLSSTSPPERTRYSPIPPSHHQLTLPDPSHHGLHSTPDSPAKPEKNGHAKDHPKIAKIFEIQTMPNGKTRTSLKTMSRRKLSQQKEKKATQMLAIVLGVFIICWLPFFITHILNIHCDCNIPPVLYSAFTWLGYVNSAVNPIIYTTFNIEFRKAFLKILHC

Broadly, the Ki is the dissociation constant of the complex between target and ligand, obtained from inhibition or displacement. The low end stands for a stronger hold on the target, the high end for a looser hold on the target. As usually defined, the inhibition is the drop in the measured response relative to a control, in per cent. High values mean a strong effect, low ones a weak effect. For `O=C(N[C@H]1CCN(Cc2ccc3c(c2)OCO3)C1)c1ccc(-c2cccs2)cc1`, the Ki stood at 1800 nM on D(2) dopamine receptor [1], 400 nM in assay [2] and 7 nM on D(4) dopamine receptor. Also, the inhibition in assay [3] was 89%.
`O=C(N[C@H]1CCN(Cc2ccc(F)c(F)c2)C1)c1ccc(-c2cccs2)cc1`: the Ki was found to be 18000 nM on D(2) dopamine receptor [1], 10000 nM in assay [2], 14 nM at D(4) dopamine receptor and 16 nM in assay [4].
For `O=C(N[C@H]1CCN(Cc2ccc(F)cc2)C1)c1ccc(-c2cccs2)cc1`, in that order: 1500 nM, 420 nM, 5 nM and 14 nM.
In assay [4], `O=C(N[C@H]1CCN(Cc2ccccc2)C1)c1ccc(-c2cccs2)cc1` showed an inhibitory constant (Ki) of 1.8 nM.
`COc1cccc(CN2CC[C@H](NC(=O)c3ccc(-c4cccs4)cc3)C2)c1`: the Ki stood at 4460 nM on D(2) dopamine receptor [1], 920 nM in assay [2], 14 nM on D(4) dopamine receptor and 22 nM in assay [4].
For the molecule `Cc1ccc(CN2CC[C@H](NC(=O)c3cccc(-c4cccs4)c3)C2)cc1`, the Ki is 60 nM on D(2) dopamine receptor [1], 80 nM in assay [2], 4 nM at D(4) dopamine receptor and 610 nM in assay [4].
For `O=C(N[C@H]1CCN(Cc2ccc(Cl)cc2)C1)c1cccc(-c2cccs2)c1`, in that order: 230 nM, 220 nM, 16 nM and 1100 nM.
Regarding `O=C(N[C@H]1CCN(Cc2ccccc2F)C1)c1ccc(-c2cccs2)cc1`, the results for the Ki (at D(2) dopamine receptor [1]; in assay [2]; at D(4) dopamine receptor) were 38000 nM, 6900 nM and 33 nM, respectively. The inhibition in assay [3] is 89%.
In turn, `O=C(N[C@H]1CCN(Cc2cccc(C(F)(F)F)c2)C1)c1ccc(-c2cccs2)cc1` had a Ki at D(4) dopamine receptor of 22 nM. In addition, the inhibition in assay [3] came to 76%; in assay [5], 0%; on D(2) dopamine receptor [6] it was 0%.
For the molecule `O=C(N[C@H]1CCN(Cc2ccc(OC(F)(F)F)cc2)C1)c1ccc(-c2cccs2)cc1`, the figures for the Ki (in assay [2]; on D(4) dopamine receptor; in assay [4]) were 16000 nM, 78 nM and 140 nM, respectively. The inhibition on D(2) dopamine receptor [6] is 7%.
Turning to `O=C(N[C@H]1CCN(Cc2ccc(C(F)(F)F)cc2)C1)c1cccc(-c2cccs2)c1`, the Ki came out at 1300 nM at D(2) dopamine receptor [1], 360 nM in assay [2], 21 nM on D(4) dopamine receptor and 740 nM in assay [4].
With `O=C(N[C@H]1CCN(Cc2ccc(C(F)(F)F)cc2)C1)c1ccc(-c2cccs2)cc1`, the inhibition is 2% in assay [7] and 7% at D(2) dopamine receptor [6]. The Ki on D(4) dopamine receptor turned out to be 14 nM; in assay [4], 130 nM.
Regarding `O=C(N[C@H]1CCN(Cc2ccc(OC(F)(F)F)cc2)C1)c1cccc(-c2cccs2)c1`, the Ki on D(2) dopamine receptor [1] amounted to 500 nM; in assay [2], 1200 nM; on D(4) dopamine receptor, 52 nM; in assay [4] it was 5600 nM.
For `O=C(N[C@H]1CCN(Cc2ccc(Cl)c(Cl)c2)C1)c1ccc(-c2cccs2)cc1`, in that order: 29000 nM, 5000 nM, 15 nM and 22 nM.
Take `O=C(N[C@H]1CCN(Cc2ccccc2)C1)c1cccc(-c2cccs2)c1`: affinity in assay [4] was put at a Ki of 460 nM.
